Rows were chosen to be rich in hits. Some 2% of all compounds tested hit in one or more screens of this group.
NR2E3 ag-1: agonists of human NR2E3 nuclear receptor; inhibition of corepressor binding, % at 3.98 µM; hit rate 0.35% among 360,000; Q9Y5X4; CHO-S Gal4-NCOR/VP16-NR2E3 two-hybrid, luciferase; AID 602229;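 active = inhibition above the mean of all tested compounds plus 3 SD, cut at about 70% in these data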;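 also: 0% = DMSO with NR2E3 transfected cells and 100% = cells lacking NR2E3 construct; higher means lower luciferase signal from less NR2E3 corepressor binding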
Target sequence (Q9Y5X4 whole entry, looked up, the tested form may be a part): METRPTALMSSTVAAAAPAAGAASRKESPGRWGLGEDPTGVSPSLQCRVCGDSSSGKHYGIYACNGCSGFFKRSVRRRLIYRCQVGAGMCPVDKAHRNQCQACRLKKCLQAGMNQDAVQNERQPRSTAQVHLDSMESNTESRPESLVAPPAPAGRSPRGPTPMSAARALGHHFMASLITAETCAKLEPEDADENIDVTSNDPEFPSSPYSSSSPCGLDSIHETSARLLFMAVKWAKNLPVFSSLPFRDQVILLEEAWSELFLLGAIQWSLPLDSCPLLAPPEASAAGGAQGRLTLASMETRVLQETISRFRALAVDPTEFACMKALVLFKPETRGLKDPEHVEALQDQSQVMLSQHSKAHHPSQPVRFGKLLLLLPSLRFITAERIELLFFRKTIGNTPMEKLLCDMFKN
NR2E3 ag-2: agonists of human nuclear receptor NR2E3. GST-NR2E3/biotin-RetCOR TR-FRET, 1536-well. hit rate 0.12% among 320,000. Q9Y5X4. AID 2300. inhibition of corepressor binding, % at 4.78 µM;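 active = percent inhibition above the cutoff of mean plus 3 SD of all tested compounds, set per screening campaign, cut at about 20% in these data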;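 also: 0% = DMSO wells and 100% = biotin wells as full block of FRET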
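Test system: GST-NR2E3 and biotin-RetCOR proteins | Quantity: 1.35 nM GST-tagged NR2E3 final | Medium: Tris pH 7.5 | Also added: 7 nM biotin-RetCOR | Dosing: Compound at 4.8 µM, single dose | Timing: 5 h at 4 °C | Detection: Time-resolved FRET | Read-out basis: Percent inhibition | Benchmarks: Biotin wells as high control, 0.6% DMSO wells as low control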
T cell modulator: T cell immune modulation candidate; 2C CD8+ T cell-vesicle binding, flow cytometry; hits give low values; response (vesicle binding), % at 7 µM; hit rate 0.068% among 330,000; AID 2052;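 active = response, share of CD8 T cells binding vesicles, and their 90th percentile fluorescence all below set limits, cut at about 80% in these data, passing the limit was not always enough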;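 also: values below 100% mean blocked vesicle binding to the CD8+ T cells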
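Material: 2C TCR transgenic mouse naive CD8+ T cells, MACS-purified. Also added: QL9-charged Drosophila Ld/ICAM-1/B7-1 vesicles. Timing: binding 1.5 h at 37 °C. Measured by: high-throughput flow cytometry with anti-B7-1 and anti-CD8 staining. Read-out: percent CD8+ FL2 mean versus row control. Controls: Unloaded micro-vesicles (low), QL9 vesicles with 0.7% DMSO (high).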
Myeloid diff 2: promotes myeloid progenitor differentiation; calls only at 10 µM; ER-HoxA9 myeloid progenitors, lysozyme-GFP differentiation, flow cytometry; AID 624256; hit rate 1% among 360,000;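 active = normalized GFP-positive differentiation at or above the plate's own cutoff, the solvent-only control mean plus 3 SD; inconclusive = no clear call, values can overlap the other calls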;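 also: cells exposed to compound for four days before flow analysis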
GAA850 FXN act: frataxin GAA850 promoter activation | hit rate 0.56% among 360,000 | AID 540364 | activation, % at 6 µM | HEK293 lucGAA850 FXN promoter luciferase reporter, 24 h; percent of 10 µM SAHA response;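 active = activation above the average of all compounds screened plus 3 SD, cutoff fixed separately per campaign, cut at about 7.5% in these data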;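 also: 0% = DMSO wells and 100% = 10 µM SAHA wells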
Myeloid diff CP1: promotes myeloid progenitor differentiation; hit rate 2% among 2,300; calls only; shares compounds with Myeloid diff 2; ER-HoxA9 myeloid progenitors, GFP/Mac1 double-positive flow; AID 651706;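 active = share of green or green-and-red cells above 9 and 9% in run 1 or 4 and 3% in run 2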
GFP autofluor: compound fluorescence in myeloid differentiation counter-screen; shares compounds with Myeloid diff 2; ER-HoxA9 myeloid progenitors, no estrogen, GFP autofluorescence flow cytometry; vehicle wells 0%, positive control 100%; fluorescence response, % (concentration not given with the values); hit rate 7.4% among 2,300; AID 651707;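 active = over 5% cells positive for green fluorescent reporter, or over 2% positive for both it and APC stain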;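 also: range taken on the double positive population between DMSO and positive control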
* = called active by the depositor; i = inactive; ? = inconclusive; . = no result shown; + = active, no number.

SMILES	NR2E3 ag-1	NR2E3 ag-2	T cell modulator	Myeloid diff 2	GAA850 FXN act	Myeloid diff CP1	GFP autofluor
O=C(NCC1CCCO1)C(c1ccc(F)cc1)N(C(=O)Cn1nnc(-c2ccc(F)cc2)n1)c1cccc(O)c1 (configuration not stated)	5	2	257	i	-8	i	0
CCCOn1nnnc1-c1ccccc1	6	1	374	i	2	i	0
Nc1n[nH]c(N)c1N=Nc1ccc(F)cc1	-23	-5	369	i	2	.	.
COC(=O)c1ccccc1NC(=O)c1nc2nc(C)cc(C)n2n1	18	0	181	i	1	i	0
O=C(Nc1nccs1)C1CCCN(S(=O)(=O)c2cccc3cccnc23)C1 (configuration not stated)	-33	3	44	i	1	i	0
COc1cc(CC(=O)N2CCN(S(=O)(=O)c3ccc(C)cc3)CC2)cc(OC)c1OC	6	.	216	i	0	.	.
CN1C2CCC1/C(=C\c1ccccc1F)C(=O)/C2=C/c1ccccc1F	21	1	129	i	3	i	0
COc1cc(C(=O)OC(C)c2ccc(F)cc2)ccc1OCC(=O)N1CCOCC1 (configuration not stated)	10	3	338	i	2	.	.
CN1C2=NCCN2C(=O)c2cc(Cl)ccc21	21	4	467	i	1	.	.
O=c1ccn([C@@H]2O[C@H](CNCc3ccccc3OCc3ccc(Cl)cc3Cl)[C@@H](O)[C@H]2O)c(=O)[nH]1	-4	.	.	i	.	.	.
COc1ccc(Cc2n[nH]c(=O)c3ccccc23)cc1OC	14	-3	206	i	2	i	0
COc1ccc(NC(=O)c2ccco2)cc1NC(=O)c1ccco1	-14	1	680	i	-1	i	0
O=C(/C(=C(\[O-])c1ccccc1)[n+]1ccc2ccccc2c1)c1ccc(Cl)cc1	-8	1	202	i	-1	.	.
NS(=O)(=O)c1ccc(CCNC(=O)COC(=O)C2COc3ccccc3O2)cc1 (configuration not stated)	-5	.	337	i	1	.	.
C[C@@H]1CN([C@@H](C)CO)C(=O)CCCn2nncc2CO[C@H]1CN(C)S(=O)(=O)c1ccc2ccccc2c1	4	.	.	i	1	i	0
CN(C)Cc1csc(Nc2ccc(C(=O)c3ccccc3)cc2)n1	23	.	.	i	-1	.	.
COc1ccccc1NC(=S)NC1CCC(CC2CCC(NC(=S)Nc3ccccc3OC)CC2)CC1 (configuration not stated)	8	2	172	+	2	i	0
O=C(Nc1ccon1)C1CCN(S(=O)(=O)c2cccs2)CC1	16	2	285	i	2	i	1
CC(C)NC(=O)N(C)C[C@H]1Oc2ccc(NS(=O)(=O)c3cccs3)cc2C(=O)N([C@H](C)CO)C[C@@H]1C	29	.	224	i	-1	i	0
O=C(CSc1ccc(-c2cccnc2)nn1)Nc1ccc(Br)cc1	13	5	347	i	1	i	0
Cn1c(-c2ccccc2)c[n+]2c1-c1ccccc1C2	-2	4	193	i	1	+	0
Cc1nc(SCC(=O)N(C)C2(C#N)CCCCC2)c2ccccc2n1	-16	0	283	i	-2	i	4
Cc1ccc(NC(=O)C2CCCN(C3=NS(=O)(=O)c4ccccc43)C2)c(O)c1 (configuration not stated)	-20	7	182	+	1	i	21*
COc1ccc(CCn2c(C)cc(C(=O)CN3C(=O)C(=O)N(Cc4ccco4)C3=O)c2C)cc1	-18	4	389	+	-2	i	0
COc1ccccc1N1CCN(c2ncnc3sc(C(=O)NCC4CCCO4)c(C)c23)CC1 (configuration not stated)	-24	2	317	i	0	.	.
SMILES	NR2E3 ag-1	NR2E3 ag-2	T cell modulator	Myeloid diff 2	GAA850 FXN act	Myeloid diff CP1	GFP autofluor
CC(C)Cn1c(=O)c(C(=O)Nc2cnccn2)c(O)c2ccccc21	13	3	209	i	3	.	.
O=C1O[C@@H](c2ccccc2)C[C@@H](O)[C@H](O)CCCCc2ccccc21	-12	.	.	i	.	.	.
CC1(C(=O)Nc2ccc3c(c2)OCCO3)CN(S(C)(=O)=O)CC(=O)N1CCCn1ccnc1 (configuration not stated)	.	.	.	i	.	.	.
C=CCn1c(N)cc(=O)nc1SCC(=O)NC(C)c1ccccc1 (configuration not stated)	-6	3	940	i	-3	i	0
COc1cc(C#Cc2c(-c3cncn3C)n(C)c3ccc(-c4ccc5[nH]ccc5c4)cc23)cc(OC)c1	-35	3	351	i	1	i	98*
CCOc1cc(C(=O)N2CCC(CC3CC(c4ccc(Cl)cc4)=NO3)(C(=O)NCC3CCCCC3)CC2)cc(OCC)c1OCC (configuration not stated)	24	-3	489	i	1	.	.
CC(C)NC(=O)c1cc(C2CCCCN2C(=O)c2cc(C(C)(C)C)nn2C)on1 (configuration not stated)	23	.	.	i	0	.	.
COc1ccccc1NC(=O)c1cccnc1	-25	1	140	i	5	.	.
NC(=O)c1ccc(N2CCN(c3ccccc3F)CC2)c([N+](=O)[O-])c1	20	5	312	i	-2	i	1
COc1cc(NC(=O)N[C@H](C(=O)O)C(C)C)cc(OC)c1	-20	-1	i	+	1	i	0
Cc1csc(-c2cc(C(=O)NCc3cc(C(F)(F)F)cc(C(F)(F)F)c3)n[nH]2)c1	-18	.	.	+	-1	i	4
CC(C)NC(=O)c1sc2nc(-c3cccs3)cc(-c3cccs3)c2c1N	.	-1	267	.	.	.	.
C[C@H]1O[C@H](C2CCCC2)CC2=C1C(=O)OC(C)(C)O2	-24	.	.	i	.	.	.
CC(N)(C(=O)O)c1cccc(OCc2cccc(Cl)c2)c1 (configuration not stated)	-18	-2	110	i	1	.	.
O=C1CCCN1c1ccc(S(=O)(=O)NCc2ccc(F)cc2)cc1	-4	5	274	i	-1	.	.
CCCCOCCCNC(=O)C[C@@H]1C[C@@]2(C(=O)OC)CC(C)(C)CC=C2N(CCc2ccc(OC)c(OC)c2)C1=O	.	.	.	i	.	.	.
CCCCNC(=O)CCC(=O)Nc1ccc2nc(N3CCC(C)CC3)cc(C)c2c1	-25	0	296	i	1	i	1
CC[C@]12c3[nH]c4ccc(Cl)cc4c3CCN1C(=O)[C@@H](CC(=O)NCCc1ccccn1)C[C@@H]2C(=O)N1CCN(C(=O)C2CC2)CC1	-16	.	.	i	-1	i	0
CCN(CC)Cc1c(O)ccc2c([N+](=O)[O-])c(C)n(-c3ccc(OC)cc3)c12	-42	2	224	+	-8	i	0
